# In paper PMC9989852 (Food and chemical toxicology : an international journal …, 2022):
# “And” between values parts separate entries of the source, which are not always exact repeats. Identical values can stand only once.
# Assays:
# ear pinna [1] = assay: Skin; type: in vivo, B6C3F1 mice; details: dermal, 28 days
# Method in brief: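 Female B6C3F1 mice (5/group) received 25 μl/ear daily to the dorsal ears in acetone. About 24 h after the last dose, tissues went into RPMI: both auricular dLNs, half spleen and one ear pinna. Single-cell suspensions were acquired on an LSR II, with populations gated per supplemental strategy and FMO gating controls. Results are mean ± SE, n=5, by one-way ANOVA.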
# ear pinna [2] = assay: Ear; type: in vivo, B6C3F1 mice; details: dermal, 28 days, mice affected of 5
# Method in brief: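 Female B6C3F1 mice (5/group) received 25 μl/ear on the dorsal ear surfaces daily, with acetone as vehicle. Tissues were formalin-fixed about 24 h after the last dose: liver remainder, half spleen, right kidney and half ear pinna. Sections were paraffin-embedded, cut at 5 μm and stained with H&E. A veterinary pathologist read them per STP guideline and graded 1 (minimal) to 5 (severe) by extent.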
# B6C3F1 mice = assay: Serum chemistries after 28-day dermal exposure; type: in vivo; details: 28 days
# Method in brief: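 Female B6C3F1 mice received daily dorsal ear application (25 μl/ear, acetone vehicle). About 24 h after the last dose, blood was taken by cardiac puncture. Serum was separated by centrifugation and stored at −20 °C. ALKP, BUN, glucose and cholesterol were read on a Catalyst DX analyzer. Data are mean ± SE of 4–5 mice, ANOVA with Dunnett's; ALKP was also tested by linear regression (p < 0.05).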
# liver (caudate) = assay: Liver gene expression; type: in vivo, B6C3F1 mice; details: dermal, 28 days
# Method in brief: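 Dosing was daily topical to both dorsal ears (25 μl/ear, acetone vehicle) in female B6C3F1 mice. Liver caudate lobe or half ear pinna was stored in RNAlater and homogenized in RLT buffer. RNA was isolated on RNeasy columns with DNase, and 1–2 μg was reverse-transcribed. TaqMan real-time PCR was read as 2−ΔΔCT vs vehicle, normalized to β-actin. Statistics: ANOVA/Dunnett's, or Kruskal-Wallis/Dunn's for unequal variance.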
smiles,measurement,setting,value
"O=C(O)C(F)(F)C(F)(F)C(F)(F)C(F)(F)C(F)(F)C(F)(F)F [PFHpA, Perfluoroheptanoic acid]",Ear CD4^+ cell number,ear pinna [1]; 1.25%,1.49 ± 0.38 × 10^3
same,Ear CD4^+ frequency,ear pinna [1]; 1.25%,1.78 ± 0.19%
same,Ear CD8^+ cell number,ear pinna [1]; 1.25%,0.79 ± 0.14 × 10^2
same,Ear CD8^+ frequency,ear pinna [1]; 1.25%,0.11 ± 0.03%
same,Ear CD45^+ cell number,ear pinna [1]; 1.25%,8.01 ± 1.58 × 10^4
same,Ear CD45^+ frequency,ear pinna [1]; 1.25%,8.04 ± 1.11%
same,Ear CD lib- F4/80+ DCs cell number,ear pinna [1]; 1.25%,5.44 ± 0.94 × 10^2
same,Ear CDllb + F4/80+ DCs cell number,ear pinna [1]; 1.25%,4.52 ± 0.98 × 10^2
same,Ear CDllb- F4/80+ DCs frequency,ear pinna [1]; 1.25%,0.70 ± 0.05%
same,Ear CDllb- F4/80-DCs cell number,ear pinna [1]; 1.25%,1.12 ± 0.29 × 10^3
same,Ear CDllb- F4/80-DCs frequency,ear pinna [1]; 1.25%,1.34 ± 0.16 %
same,Ear Dendritic Cells cell number,ear pinna [1]; 1.25%,2.18 ± 0.47 × 10^3
same,Ear Dendritic Cells frequency,ear pinna [1]; 1.25%,2.69 ± 0.15%
same,Ear Eosinophils cell number,ear pinna [1]; 1.25%,1.41 ± 0.42 × 10^3
same,Ear Eosinophils frequency,ear pinna [1]; 1.25%,1.60 ± 0.26%
same,Ear NK cell number,ear pinna [1]; 1.25%,3.89 ± 0.91 × 10^2
same,Ear NK frequency,ear pinna [1]; 1.25%,0.48 ± 0.04%
same,Ear Neutrophils cell number,ear pinna [1]; 1.25%,1.59 ± 0.24 × 10^2
same,Ear Neutrophils frequency,ear pinna [1]; 1.25%,0.21 ± 0.02%
same,Ear Total Cellularity,ear pinna [1]; 1.25%,0.96 ± 0.08 × 10^6
same,Ear CD8^+ cell number,ear pinna [1]; 2.5%,1.77 ± 0.27 × 10^2
same,Ear CD8^+ frequency,ear pinna [1]; 2.5%,0.16 ± 0.01%
same,Ear CD lib- F4/80+ DCs cell number,ear pinna [1]; 2.5%,7.95 ± 0.98 × 10^2
same,Ear CDllb + F4/80+ DCs cell number,ear pinna [1]; 2.5%,13.00 ± 2.97 × 10^2
same,Ear CDllb + F4/80+ DCs frequency,ear pinna [1]; 2.5%,1.13 ± 0.12 %
same,Ear CDllb- F4/80+ DCs frequency,ear pinna [1]; 2.5%,0.75 ± 0.08 %
same,Ear CDllb- F4/80-DCs cell number,ear pinna [1]; 2.5%,2.42 ± 0.45 × 10^3
same,Ear Dendritic Cells frequency,ear pinna [1]; 2.5%,4.21 ± 0.26 %
same,Ear Eosinophils cell number,ear pinna [1]; 2.5%,5.54 ± 1.71 × 10^3
same,Ear Eosinophils frequency,ear pinna [1]; 2.5%,4.57 ± 0.96 %
same,Ear NK cell number,ear pinna [1]; 2.5%,7.43 ± 1.69 × 10^2
same,Ear NK frequency,ear pinna [1]; 2.5%,0.66 ± 0.08%
same,Ear Neutrophils cell number,ear pinna [1]; 2.5%,2.48 ± 0.43 × 10^2
same,Ear CD4^+ cell number,ear pinna [1]; 5%,6.06 ± 0.33 × 10^3
same,Ear CD4^+ frequency,ear pinna [1]; 5%,4.18 ± 0.24 %
same,Ear CD8^+ cell number,ear pinna [1]; 5%,2.81 ± 0.39 × 10^2
same,Ear CD8^+ frequency,ear pinna [1]; 5%,0.20 ± 0.03 %
same,Ear CD45^+ cell number,ear pinna [1]; 5%,14.60 ± 0.67 × 10^4
same,Ear CD45^+ frequency,ear pinna [1]; 5%,12.38 ± 0.81%
same,Ear CD lib- F4/80+ DCs cell number,ear pinna [1]; 5%,14.50 ± 0.97 × 10^2
same,Ear CDllb + F4/80+ DCs cell number,ear pinna [1]; 5%,18.90 ± 1.84 × 10^2
same,Ear CDllb + F4/80+ DCs frequency,ear pinna [1]; 5%,1.31 ± 0.14 %
same,Ear CDllb- F4/80+ DCs frequency,ear pinna [1]; 5%,1.00 ± 0.07 %
same,Ear CDllb- F4/80-DCs cell number,ear pinna [1]; 5%,3.38 ± 0.19 × 10^3
same,Ear CDllb- F4/80-DCs frequency,ear pinna [1]; 5%,2.32 ± 0.03%
same,Ear Dendritic Cells cell number,ear pinna [1]; 5%,7.25 ± 0.31 × 10^3
same,Ear Dendritic Cells frequency,ear pinna [1]; 5%,4.99 ± 0.15 %
same,Ear Eosinophils cell number,ear pinna [1]; 5%,6.45 ± 1.12 × 10^3
same,Ear Eosinophils frequency,ear pinna [1]; 5%,4.36 ± 0.63 %
same,Ear NK cell number,ear pinna [1]; 5%,7.96 ± 0.70 × 10^2
same,Ear NK frequency,ear pinna [1]; 5%,0.56 ± 0.07%
same,Ear Neutrophils cell number,ear pinna [1]; 5%,7.10 ± 1.15 × 10^2
same,Ear Neutrophils frequency,ear pinna [1]; 5%,0.49 ± 0.07 %
same,Ear Total Cellularity,ear pinna [1]; 5%,1.19 ± 0.08 × 10^6
same,"Ear: Degeneration/regeneration, cartilage, focal, Mild (incidence)",ear pinna [2]; 1.25%,0
same,"Ear: Fibrosis, dermis, focal, Minimal (incidence)",ear pinna [2]; 1.25%,0
same,"Ear: Hyperkeratosis, epidermis, focal, Mild (incidence)",ear pinna [2]; 1.25%,0
same,"Ear: Hyperkeratosis, epidermis, focal, Minimal (incidence)",ear pinna [2]; 1.25%,0
same,"Ear: Hyperplasia, epidermis, focal, Mild (incidence)",ear pinna [2]; 1.25%,0
same,"Ear: Hyperplasia, epidermis, focal, Minimal (incidence)",ear pinna [2]; 1.25%,0
same,"Ear: Inflammation, mixed cell, dermis, Minimal (incidence)",ear pinna [2]; 1.25%,0
same,"Ear: Inflammation, mononuclear cell, dermis, Minimal (incidence)",ear pinna [2]; 1.25%,0
same,"Ear: Necrosis, epidermis, multifocal, Minimal (incidence)",ear pinna [2]; 1.25%,0
same,"Ear: Degeneration/regeneration, cartilage, focal, Mild (incidence)",ear pinna [2]; 2.5%,0
same,"Ear: Fibrosis, dermis, focal, Minimal (incidence)",ear pinna [2]; 2.5%,0
same,"Ear: Hyperkeratosis, epidermis, focal, Mild (incidence)",ear pinna [2]; 2.5%,0
same,"Ear: Hyperkeratosis, epidermis, focal, Minimal (incidence)",ear pinna [2]; 2.5%,0
same,"Ear: Hyperplasia, epidermis, focal, Mild (incidence)",ear pinna [2]; 2.5%,0
same,"Ear: Hyperplasia, epidermis, focal, Minimal (incidence)",ear pinna [2]; 2.5%,2/5 and 2
same,"Ear: Inflammation, mixed cell, dermis, Minimal (incidence)",ear pinna [2]; 2.5%,0
same,"Ear: Inflammation, mononuclear cell, dermis, Minimal (incidence)",ear pinna [2]; 2.5%,0
same,"Ear: Necrosis, epidermis, multifocal, Minimal (incidence)",ear pinna [2]; 2.5%,0
same,"Ear: Fibrosis, dermis, focal, Minimal (incidence)",ear pinna [2]; 5%,0
same,"Ear: Hyperkeratosis, epidermis, focal, Mild (incidence)",ear pinna [2]; 5%,0
same,"Ear: Hyperkeratosis, epidermis, focal, Minimal (incidence)",ear pinna [2]; 5%,4/5 and 4
same,"Ear: Hyperplasia, epidermis, focal, Mild (incidence)",ear pinna [2]; 5%,1/4 and 1
same,"Ear: Hyperplasia, epidermis, focal, Minimal (incidence)",ear pinna [2]; 5%,4/5 and 4
same,"Ear: Inflammation, mixed cell, dermis, Minimal (incidence)",ear pinna [2]; 5%,1
same,"Ear: Inflammation, mononuclear cell, dermis, Minimal (incidence)",ear pinna [2]; 5%,1
same,"Ear: Necrosis, epidermis, multifocal, Minimal (incidence)",ear pinna [2]; 5%,0
same,serum ALKP,"B6C3F1 mice; 1.25–5%, linear regression p < 0.05, not significant via ANOVA",significant linear regression increase
same,"serum glucose, increase compared to vehicle control",B6C3F1 mice; 5%,30%
same,"serum urea nitrogen (BUN), decrease",B6C3F1 mice; 5%,30%
same,serum alanine aminotransferase (ALT),"B6C3F1 mice; any concentration, data not shown",No change
same,liver Pparγ expression,liver (caudate); 1.25%,increasing
same,liver Pparδ expression,liver (caudate); 1.25%,decreasing
same,"liver Cd36 gene expression, increase",liver (caudate); 2.5%,4 fold
same,"liver Lpl gene expression, increase",liver (caudate); 2.5%,2.2 fold
same,liver Pparδ expression,liver (caudate); 2.5%,decreasing
same,liver Acox1 gene expression,liver (caudate); 5%,increase
same,"liver Cd36 gene expression, increase",liver (caudate); 5%,4.8 fold
same,"liver Lpl gene expression, increase",liver (caudate); 5%,2.3 fold
same,liver Pltp gene expression,liver (caudate); 5%,increase
same,liver Pparδ expression,liver (caudate); 5%,decreasing
